Screening results from PubChem.
ABCG2 block – ABCG2 efflux pump inhibitors, primary screen, multiplex with ABCB1, IgMXP3 cells, flow cytometry; Broad substrate specificity ATP-binding cassette transporter ABCG2 (Homo sapiens), Q9UNQ0; JC-1 efflux; inhibition, % at 6.6 µM; actives 0.1% (n = 190,000);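 active means inhibition above 80%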;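 further: 0% = DMSO and 100% = nicardipine control wells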
Target sequence (Q9UNQ0 whole entry, looked up): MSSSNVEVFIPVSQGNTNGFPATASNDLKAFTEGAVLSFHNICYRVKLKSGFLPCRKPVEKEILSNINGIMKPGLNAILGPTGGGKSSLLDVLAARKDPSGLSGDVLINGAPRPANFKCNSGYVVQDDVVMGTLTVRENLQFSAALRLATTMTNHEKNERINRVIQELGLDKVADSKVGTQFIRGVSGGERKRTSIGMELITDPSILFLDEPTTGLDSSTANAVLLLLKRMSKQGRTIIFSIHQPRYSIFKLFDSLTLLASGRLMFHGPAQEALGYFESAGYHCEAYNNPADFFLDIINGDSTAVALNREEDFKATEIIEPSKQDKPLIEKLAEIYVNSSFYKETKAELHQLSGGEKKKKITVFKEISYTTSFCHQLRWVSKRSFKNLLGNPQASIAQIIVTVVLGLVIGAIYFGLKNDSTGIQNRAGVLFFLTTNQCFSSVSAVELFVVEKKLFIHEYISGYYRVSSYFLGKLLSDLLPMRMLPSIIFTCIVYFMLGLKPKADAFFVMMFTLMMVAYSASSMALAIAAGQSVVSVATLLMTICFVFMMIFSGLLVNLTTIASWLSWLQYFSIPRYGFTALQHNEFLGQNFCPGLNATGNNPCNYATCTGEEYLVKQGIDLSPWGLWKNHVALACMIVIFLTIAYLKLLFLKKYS
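Times: 10 min at 25 °C | Test system: Two drug-resistant human cell lines, ABCG2 and ABCB1 | Quantity: 3 million cells/mL final, two lines in 1:1 ratio | Signal: Flow cytometry, 530 nm JC-1 signal | Dosing: Compound at 6.6 µM | Controls: Nicardipine and DMSO wells | Reagent: JC-1 as fluorescent efflux pump substrate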
Lmaj promast – Leishmania major promastigote growth inhibition, primary screen; Leishmania major promastigotes, resazurin fluorescence viability; actives 9% (n = 200,000); AID 1063, 2008; inhibition, % at 10 µM; in the data active means inhibition above about 50%;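 further: promastigotes grown with compound for 44 hours at 28 °C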
ABCB1 inh – ABCB1 efflux pump inhibitors, primary screen, cell-based, multiplex, flow cytometry, ABCG2 counter-screen; ATP-dependent translocase ABCB1 (Homo sapiens), P08183; CCRF-Adr cells, JC-1 efflux; inhibition, % at 6.6 µM; actives 0.067% (n = 190,000); AID 1326, 2008; in the data active means inhibition above about 40%;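 further: 0% = vehicle and 100% = reference inhibitor; higher value means more JC-1 retained so stronger ABCB1 efflux block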
WT yeast gro inh – growth inhibition of WT strain, primary screen, mitochondrial fusion inhibitor project, WT and mutant strains, chemical genetic. mitochondrial fusion phenotypic screen. inhibition, % at 10 µM. actives 2.1% (n = 190,000); in the data active means inhibition above about 58%; tested in S. cerevisiae
RAM network inh – inhibitors of the yeast RAM network, primary screen, dse1pr::URA3 reporter, 5-FOA selection; inhibition, % at 50 µM; actives 1.8% (n = 190,000); S. cerevisiae dse1pr::URA3 reporter, 5-FOA growth OD615, 2 d; analog-sensitive cbk1-as2 kinase mutant strain;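 active means inhibition above a set limit, 3 SD over mean compound inhibition, cut at about 8.4% in these data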;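 further: 0% = DMSO-only wells with no growth and 100% = 10 µM 1-NA-PP1 full growth; inhibition rescues growth on 5-FOA so higher OD means more RAM inhibition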
The depositor's hits bear a star; . = no result shown. Sampled rows, rich in hits. Any-hit rate of the full collection: about 12%.

SMILES	ABCG2 block	Lmaj promast	ABCB1 inh	WT yeast gro inh	RAM network inh
CCOc1cc(NS(=O)(=O)c2ccc(NC(C)=O)cc2)c(OCC)cc1NC(=O)c1cccs1	7	14	0	-4	6
COC(=O)c1sccc1NC(=S)N1CC(C)CC(C)C1 (configuration not stated)	21	-7	1	55	2
CC(C)c1onc(C(=O)NCc2ccc(Cl)cc2)c1[N+](=O)[O-]	3	-9	1	-3	3
COC(=O)c1c(NC(=O)Cn2cnc([N+](=O)[O-])n2)sc2c1CCC(C)C2 (configuration not stated)	7	100*	1	16	2
O=C(N/N=C/C=C\c1cccc([N+](=O)[O-])c1)c1ccccn1	33	2	1	0	2
Clc1cc(Cl)cc(Nc2ncn[nH]2)c1	2	-2	0	-17	1
Clc1ccc(CSc2nnc(CNc3cccc(Cl)c3)o2)cc1	0	18	0	81*	6
Cc1ccccc1-c1cccc([C@@H]2C[C@H]3CN(Cc4cccnc4)C(=O)[C@]34CCCN24)c1	2	63*	3	26	1
Cc1ccc(Cl)c(OCC(=O)OCC(=O)NC2CCCc3ccccc32)c1 (configuration not stated)	5	-7	1	-8	4
O=C(NNS(=O)(=O)c1ccc2ccccc2c1)c1cc(-c2ccccn2)nc2ccccc12	-6	-1	0	44	0
Cc1cccc(Nc2nnc(-c3ccc(C(=O)N4C[C@H]5C[C@H](C4)c4cccc(=O)n4C5)cc3)c3ccccc23)c1	0	-1	0	0	1
CCCn1c(C)cc(C(=O)COc2ccc(C)nc2[N+](=O)[O-])c1C	19	0	1	-3	0
CC(=O)N1CCc2cc(Br)cc(S(=O)(=O)NCCCN3CCCC(C)C3)c21 (configuration not stated)	3	100*	0	-2	0
Cc1ccc2cccc(NC3OC(=O)c4ccccc43)c2n1 (configuration not stated)	0	-2	0	-4	-1
O=C(Nc1ccc([N+](=O)[O-])cc1)Nc1ccc(N2CCOCC2)c2nonc12	1	98*	0	79*	1
CC(=O)NC(=S)NNC(=O)COc1ccc([N+](=O)[O-])cc1	1	-4	0	5	0
COC(=O)c1c(C(=O)OC)n(CCCN)c2ccc(C)cc12	2	59*	1	.	1
O=C(NNc1c2ccccc2nc2ccccc12)c1cccc(O)c1	10	90*	0	25	0
CCN(CC(O)COCc1ccc(Cl)cc1)C1CCCCC1 (configuration not stated)	1	68*	0	-4	0
COc1ccc(Br)cc1/C=C/C(=O)Nc1ccc2ccccc2c1	-5	5	-1	37	4
O=C1CCN(c2ccc([N+](=O)[O-])cc2F)CC1	5	-13	1	0	3
CCOC(=O)C(Oc1ccc2c(-c3ccccc3)cc(=O)oc2c1C)c1ccccc1 (configuration not stated)	48	100*	2	13	3
COc1ccc(C2CC(c3cccs3)=NN2C(=O)c2ccc(Br)o2)cc1 (configuration not stated)	5	1	1	64*	2
COc1ccccc1C(C)NCC(=O)Nc1ccccc1C(F)(F)F (configuration not stated)	6	60*	1	2	2
C/C(=N\NC(=S)NC(C)C)c1ccccc1OC(F)F	1	0	0	53	0
SMILES	ABCG2 block	Lmaj promast	ABCB1 inh	WT yeast gro inh	RAM network inh
O=C(/C=N/O)NCCN1CCCCC1	3	2	0	59*	1
CN(C)S(=O)(=O)Oc1cccc(C(=O)Nc2ccc([N+](=O)[O-])cc2)c1	8	5	1	-9	5
CCOc1cc(S(=O)(=O)n2ccnc2)ccc1Cl	-4	19	-1	0	2
O=C(NCC1OCCc2ccccc21)c1cc(COc2ccc(F)cc2Cl)on1 (configuration not stated)	13	-1	1	1	6
COc1ccc(S(=O)(=O)N2CCN(C3CCCCCCC3)CC2)cc1	2	73*	1	16	0
Cc1nn(CCCC(=O)Nc2cc(Oc3ccccc3)cc([N+](=O)[O-])c2)c(C)c1[N+](=O)[O-]	7	99*	1	19	6
Cc1ccc(NC(=S)NC(=O)c2ccc(-c3ccc(Cl)cc3)o2)c(O)c1	-4	-3	-1	3	10*
COC(=O)c1sc2nc(-c3ccccc3)nc(N3CCN(C)CC3)c2c1C	7	55*	2	1	0
COc1cc(C(=O)Nc2nc3ccc(S(=O)(=O)N4CCOCC4)cc3s2)cc(OC)c1OC	2	61*	0	.	3
COc1ccc(OCCCn2cc(/C=C3/C(=N)N4C=C(C)SC4=NC3=O)c3ccccc32)cc1	-3	87*	0	6	7
CC(C(O)c1ccc(O)cc1)N1CCC(Cc2ccccc2)CC1 (configuration not stated)	0	96*	0	42	-2
CCN(Cc1ccccc1)C(=O)c1nn(-c2ccc(OC)cc2)c(=O)c2c1c1ccccc1n2C	3	50*	1	11	7
CCC(C)C(NC(=O)/C(=C\c1ccccc1)NC(=O)c1ccc(OC)cc1)C(=O)O (configuration not stated)	-1	-7	0	-10	-1
O=C(Nc1ccc(OCC(F)(F)C(F)F)c(C(F)(F)F)c1)c1ccccc1	.	2	.	.	.
O=C1/C(=C/c2ccccc2)CCCc2ccccc21	5	6	1	-19	1
CCN(CC)S(=O)(=O)c1ccc(OC(C)C)c(NC(=O)c2c3c(nc4ccccc24)CCN(Cc2ccccc2)C3)c1	17	58*	11	1	0
Cc1ccc(C(C)C)c(OCCNC(=S)Nc2cccc3ccccc23)c1	2	31	0	72*	6
COc1ccccc1N(CN1C(=O)c2ccccc2C1=O)C(=O)c1cccc(C)c1	6	3	2	2	0
Cc1c(Br)cc(C(=O)N2CCN(CCO)CC2)c(C)c1C	12	-8	1	13	2
COc1cc(C)c(C)cc1S(=O)(=O)N1CCCCC1c1cccnc1 (configuration not stated)	5	92*	1	-11	2
O=C(O)CS(=O)CC(=O)Nc1cccc(C(F)(F)F)c1 (configuration not stated)	2	-3	0	4	-1
CCCOc1ccc(N2C(=O)CC(N(CCc3ccc(OC)c(OC)c3)C(=S)Nc3ccccc3)C2=O)cc1 (configuration not stated)	-2	45	-1	0	-1
COc1cccc(C(=O)NCC(=O)N/N=C/c2cccs2)c1	2	0	0	-6	0
Cc1c(NC(=O)c2ccc3c(c2)OCO3)c(=O)n(-c2ccccc2)n1C	-4	-4	-1	3	1
